From ChEMBL document CHEMBL1926562, “Design, synthesis and biological activity of sphingosine kinase 2 selective inhibitors” (Bioorg Med Chem, 2012)
The source made the active and inactive calls. The calls are words filed in the database; no cut-off is given here.

How the values were obtained:
[1] = molecular target: T1, Sphingosine kinase 2 (Homo sapiens) (UniProt Q9NRA0); experiment: Inhibition of SphK2 in human U937 cells assessed as change in S1P level by LC/MS analysis; format: cell-based; conditions: U-937
T1 sequence (whole entry): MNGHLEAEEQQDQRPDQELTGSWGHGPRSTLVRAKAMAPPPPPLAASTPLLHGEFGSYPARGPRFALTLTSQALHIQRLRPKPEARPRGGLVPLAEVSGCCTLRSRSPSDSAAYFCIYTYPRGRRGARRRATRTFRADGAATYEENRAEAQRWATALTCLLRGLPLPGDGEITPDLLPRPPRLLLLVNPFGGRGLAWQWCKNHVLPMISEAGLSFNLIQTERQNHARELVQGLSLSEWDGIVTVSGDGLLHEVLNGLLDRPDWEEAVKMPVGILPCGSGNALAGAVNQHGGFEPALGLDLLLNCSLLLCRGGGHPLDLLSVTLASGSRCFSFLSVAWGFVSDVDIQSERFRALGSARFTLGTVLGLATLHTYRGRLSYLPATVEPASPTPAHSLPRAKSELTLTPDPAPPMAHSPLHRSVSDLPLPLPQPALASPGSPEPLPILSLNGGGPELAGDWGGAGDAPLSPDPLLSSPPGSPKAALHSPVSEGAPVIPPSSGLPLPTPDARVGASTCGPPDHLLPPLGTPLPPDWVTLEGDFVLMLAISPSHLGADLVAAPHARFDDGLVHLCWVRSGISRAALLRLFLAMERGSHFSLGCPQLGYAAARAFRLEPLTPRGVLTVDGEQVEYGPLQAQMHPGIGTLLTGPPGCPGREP
Method in brief: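 U937 cells were treated with inhibitor, and S1P levels were measured by LC/MS.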

[2] = molecular target: T1, Sphingosine kinase 2 (Homo sapiens); experiment: Inhibition of SphK2 in human U937 cells assessed as decrease in ERK phosphorylation after 16 hrs by Western blot analysis; format: cell-based; conditions: U-937
Method in brief: (§1)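 U937 cells were incubated with a range of inhibitor concentrations for 16 h, then washed with PBS and Dounce-lysed. Equal protein amounts were run on 10% SDS–PAGE and blotted to nitrocellulose. Blots were blocked in 5% milk/TBS-Tween, probed with antibodies to ERK, p-ERK, Akt, p-Akt and β-actin (1:1000, 1 h), then HRP anti-IgG (1:2000). PD098059 (10 μM) served as ERK-phosphorylation control.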

Sphingosine kinase 1 [3] = molecular target: T2, Sphingosine kinase 1 (Homo sapiens, UniProt Q9NYA1); experiment: Inhibition of human SphK1 expressed in baculovirus infected Sf9 insect cells using sphingosine and [gamma-(32)P]-ATP by scintillation proximity assay
Method in brief: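 Ki calculated as Ki = [I]/(K′m/Km – 1), using a sphingosine Km of 10 μM for SphK1 and 5 μM for SphK2. Enzyme came from infected Sf9 cell extract (10,000×g supernatant, 2-3 μg protein).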

[4] = molecular target: T1, Sphingosine kinase 2 (Homo sapiens); experiment: Inhibition of SphK2 in human U937 cells assessed as decrease in Akt phosphorylation after 16 hrs by Western blot analysis; format: cell-based; conditions: U-937; method in brief: as §1
Sphingosine kinase 2 = molecular target: T3, Sphingosine kinase 2 (Mus musculus, UniProt Q9JIA7); experiment: Inhibition of mouse SphK2 expressed in baculovirus infected Sf9 insect cells using sphingosine and [gamma-(32)P]-ATP by scintillation proximity assay
T3 sequence (Q9JIA7 whole entry): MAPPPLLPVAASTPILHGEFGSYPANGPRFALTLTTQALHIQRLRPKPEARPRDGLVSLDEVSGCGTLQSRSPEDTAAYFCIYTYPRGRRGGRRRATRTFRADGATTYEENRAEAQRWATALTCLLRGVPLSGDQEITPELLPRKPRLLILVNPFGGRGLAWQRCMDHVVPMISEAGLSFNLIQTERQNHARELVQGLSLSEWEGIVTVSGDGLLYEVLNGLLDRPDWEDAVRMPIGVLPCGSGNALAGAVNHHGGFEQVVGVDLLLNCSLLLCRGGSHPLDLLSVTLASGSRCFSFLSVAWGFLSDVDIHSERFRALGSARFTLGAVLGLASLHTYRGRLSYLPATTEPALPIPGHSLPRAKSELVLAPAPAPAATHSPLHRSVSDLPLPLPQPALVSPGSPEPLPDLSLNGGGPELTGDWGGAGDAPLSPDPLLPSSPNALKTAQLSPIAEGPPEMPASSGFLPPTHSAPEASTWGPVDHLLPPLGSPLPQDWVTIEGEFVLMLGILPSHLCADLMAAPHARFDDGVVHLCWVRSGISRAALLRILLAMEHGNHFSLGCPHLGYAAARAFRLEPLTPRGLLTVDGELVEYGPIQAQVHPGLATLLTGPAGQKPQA

[5] = molecular target: T1, Sphingosine kinase 2 (Homo sapiens); experiment: Inhibition of SphK2 in human U937 cells using FTY720 as substrate assessed as decrease in phosphorylated FTY720 at 10 uM after 2 hrs by LC/MS analysis; format: cell-based; conditions: U-937
Method in brief: (§2)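 Cultured U937 cells were given FTY720 plus 10 μM inhibitor for 2 h, then pelleted by centrifugation. FTY720 and FTY720-P in the cell pellet were measured by LC/MS (C18 reverse phase, water/methanol/formic acid gradient) and reported as moles per million cells. Values are means ± SD of three independent experiments, with significance by unpaired two-tailed t-test.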

[6] = Selectivity ratio of Ki/Km for human SphK1 to Ki/Km for mouse SphK2
Method in brief: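 Selectivity calculated as (Ki/Km)SphK1 divided by (Ki/Km)SphK2, with sphingosine Km taken as 10 μM for SphK1 and 5 μM for SphK2.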

Sphingosine kinase 1 [7] = molecular target: T2, Sphingosine kinase 1; experiment: Inhibition of human SphK1 expressed in baculovirus infected Sf9 insect cells assessed as remaining activity using sphingosine and [gamma-(32)P]-ATP as substrate at 100 uM by scintillation proximity counting
Method in brief: (§3)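 Enzyme source: supernatant (10,000×g) of homogenized Sf9 cells infected with recombinant virus for 72 h, 2-3 μg protein per reaction. Sphingosine substrate at 10 μM for SphK1 and 5 μM for SphK2. Initial screen used inhibitor at 100 μM, with some compounds at 10 μM. Read-out is percent of remaining kinase activity, averaged over three experiments.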

[8] = molecular target: T1, Sphingosine kinase 2 (Homo sapiens); experiment: Inhibition of SphK2 in human U937 cells using FTY720 as substrate assessed as accumulation of FTY720 at 10 uM after 2 hrs by LC/MS analysis; format: cell-based; conditions: U-937; method in brief: as §2
[9] = molecular target: T4, Sphingosine kinase 2 (Mus musculus) (UniProt Q9JIA7); experiment: Inhibition of mouse SphK2 expressed in baculovirus infected Sf9 insect cells assessed as remaining activity using sphingosine and [gamma-(32)P]-ATP at 100 uM by scintillation proximity counting; method in brief: as §3
T4 sequence (whole entry): T3 sequence (Q9JIA7 whole entry)

T2 sequence (Q9NYA1 whole entry): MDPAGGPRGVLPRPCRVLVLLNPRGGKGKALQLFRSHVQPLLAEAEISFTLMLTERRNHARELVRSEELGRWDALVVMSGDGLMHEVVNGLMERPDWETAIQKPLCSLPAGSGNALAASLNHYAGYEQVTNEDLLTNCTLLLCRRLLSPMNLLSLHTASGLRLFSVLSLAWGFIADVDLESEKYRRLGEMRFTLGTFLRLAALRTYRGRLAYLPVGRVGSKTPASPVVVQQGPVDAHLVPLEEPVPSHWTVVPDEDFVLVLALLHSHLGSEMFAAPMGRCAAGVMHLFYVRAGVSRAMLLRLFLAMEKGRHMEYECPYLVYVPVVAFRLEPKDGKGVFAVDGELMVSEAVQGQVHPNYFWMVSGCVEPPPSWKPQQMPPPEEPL

inhibition [1]: inactive
inhibition [2]: Dose-dependent effect
Ki (Sphingosine kinase 1 [3]): 60 µM
inhibition [4]: Dose-dependent effect
Ki (Sphingosine kinase 2): 8 µM
inhibition [5]: Active
Selectivity ratio [6]: 3.75
Activity (Sphingosine kinase 1 [7]): 10.2%
inhibition [8]: Active
Activity [9]: 4%
SMILES: CCCCCCCCc1ccc([C@H]2CC[C@H]([N+](C)(C)C)CC2)cc1
